{"source": "ChEMBL document CHEMBL1777686", "about": "“Discovery of DA-1229: a potent, long acting dipeptidyl peptidase-4 inhibitor for the treatment of type 2 diabetes” (Bioorg Med Chem Lett, 2011)", "key": {"Cytochrome P450 3A4": {"target": "Cytochrome P450 3A4 (Homo sapiens, UniProt P08684)", "sequence (P08684 whole entry)": "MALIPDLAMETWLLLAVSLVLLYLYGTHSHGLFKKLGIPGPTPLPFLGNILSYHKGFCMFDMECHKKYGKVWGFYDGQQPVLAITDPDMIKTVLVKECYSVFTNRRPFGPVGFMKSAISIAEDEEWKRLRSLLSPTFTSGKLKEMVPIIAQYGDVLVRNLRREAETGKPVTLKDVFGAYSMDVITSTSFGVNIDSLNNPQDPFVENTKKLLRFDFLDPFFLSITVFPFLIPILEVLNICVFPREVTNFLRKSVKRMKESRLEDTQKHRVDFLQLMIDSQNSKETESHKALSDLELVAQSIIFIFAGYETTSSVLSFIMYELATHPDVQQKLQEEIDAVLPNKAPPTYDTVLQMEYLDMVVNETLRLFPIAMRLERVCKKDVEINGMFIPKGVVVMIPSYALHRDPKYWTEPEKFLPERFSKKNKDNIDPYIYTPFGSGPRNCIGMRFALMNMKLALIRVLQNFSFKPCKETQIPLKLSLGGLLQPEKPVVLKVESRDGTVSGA", "test": "Inhibition of CYP3A4", "format": "ADME"}, "Cytochrome P450 2C9": {"target": "Cytochrome P450 2C9 (Homo sapiens, UniProt P11712)", "sequence (P11712 whole entry)": "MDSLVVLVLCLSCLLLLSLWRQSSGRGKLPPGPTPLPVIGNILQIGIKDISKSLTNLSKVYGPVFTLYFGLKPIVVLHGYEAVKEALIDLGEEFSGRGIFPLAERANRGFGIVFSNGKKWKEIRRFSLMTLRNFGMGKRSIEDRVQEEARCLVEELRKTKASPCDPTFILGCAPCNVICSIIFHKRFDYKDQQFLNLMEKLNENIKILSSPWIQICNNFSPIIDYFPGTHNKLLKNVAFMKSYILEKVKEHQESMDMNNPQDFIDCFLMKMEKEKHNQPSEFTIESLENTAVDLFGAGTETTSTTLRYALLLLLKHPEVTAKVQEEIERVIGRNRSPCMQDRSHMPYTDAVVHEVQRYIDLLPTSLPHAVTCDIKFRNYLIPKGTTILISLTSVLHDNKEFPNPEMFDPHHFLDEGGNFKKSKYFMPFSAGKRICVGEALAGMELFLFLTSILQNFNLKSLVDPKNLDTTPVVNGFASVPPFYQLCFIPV", "test": "Inhibition of CYP2C9", "format": "ADME"}, "Cytochrome P450 2C19": {"target": "Cytochrome P450 2C19 (Homo sapiens, UniProt P33261)", "sequence (P33261 whole entry)": "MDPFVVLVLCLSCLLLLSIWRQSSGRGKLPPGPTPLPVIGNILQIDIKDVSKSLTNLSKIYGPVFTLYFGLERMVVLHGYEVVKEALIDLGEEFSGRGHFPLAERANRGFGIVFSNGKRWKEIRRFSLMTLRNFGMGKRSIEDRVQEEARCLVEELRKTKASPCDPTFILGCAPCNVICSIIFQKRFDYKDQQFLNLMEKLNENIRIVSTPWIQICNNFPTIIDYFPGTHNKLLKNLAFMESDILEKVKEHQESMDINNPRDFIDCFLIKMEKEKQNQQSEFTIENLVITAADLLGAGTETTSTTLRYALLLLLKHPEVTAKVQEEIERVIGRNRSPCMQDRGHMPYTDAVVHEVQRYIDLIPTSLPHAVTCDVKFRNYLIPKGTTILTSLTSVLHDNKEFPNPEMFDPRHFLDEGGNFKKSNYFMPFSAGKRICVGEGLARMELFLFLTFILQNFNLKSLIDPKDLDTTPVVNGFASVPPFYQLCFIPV", "test": "Inhibition of CYP2C19", "format": "ADME"}, "Cytochrome P450 1A2": {"target": "T1, Cytochrome P450 1A2 (Homo sapiens, UniProt P05177)", "T1 sequence (P05177 whole entry)": "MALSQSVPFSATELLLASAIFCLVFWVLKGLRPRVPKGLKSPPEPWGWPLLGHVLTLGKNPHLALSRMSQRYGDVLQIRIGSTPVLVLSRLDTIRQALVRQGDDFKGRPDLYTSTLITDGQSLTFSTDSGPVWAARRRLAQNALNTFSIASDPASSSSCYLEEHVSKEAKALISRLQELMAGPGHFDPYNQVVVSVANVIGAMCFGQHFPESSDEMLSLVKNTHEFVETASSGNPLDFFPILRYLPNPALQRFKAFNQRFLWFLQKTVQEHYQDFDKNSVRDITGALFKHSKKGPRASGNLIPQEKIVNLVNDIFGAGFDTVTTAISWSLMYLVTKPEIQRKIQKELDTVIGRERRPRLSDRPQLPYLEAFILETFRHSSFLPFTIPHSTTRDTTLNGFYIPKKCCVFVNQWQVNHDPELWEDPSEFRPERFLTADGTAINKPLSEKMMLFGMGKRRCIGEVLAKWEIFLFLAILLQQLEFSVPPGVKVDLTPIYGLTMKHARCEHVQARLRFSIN", "test": "Inhibition of CYP1A2", "format": "ADME"}, "Cytochrome P450 2D6": {"target": "Cytochrome P450 2D6 (Homo sapiens, UniProt P10635)", "sequence (P10635 whole entry)": "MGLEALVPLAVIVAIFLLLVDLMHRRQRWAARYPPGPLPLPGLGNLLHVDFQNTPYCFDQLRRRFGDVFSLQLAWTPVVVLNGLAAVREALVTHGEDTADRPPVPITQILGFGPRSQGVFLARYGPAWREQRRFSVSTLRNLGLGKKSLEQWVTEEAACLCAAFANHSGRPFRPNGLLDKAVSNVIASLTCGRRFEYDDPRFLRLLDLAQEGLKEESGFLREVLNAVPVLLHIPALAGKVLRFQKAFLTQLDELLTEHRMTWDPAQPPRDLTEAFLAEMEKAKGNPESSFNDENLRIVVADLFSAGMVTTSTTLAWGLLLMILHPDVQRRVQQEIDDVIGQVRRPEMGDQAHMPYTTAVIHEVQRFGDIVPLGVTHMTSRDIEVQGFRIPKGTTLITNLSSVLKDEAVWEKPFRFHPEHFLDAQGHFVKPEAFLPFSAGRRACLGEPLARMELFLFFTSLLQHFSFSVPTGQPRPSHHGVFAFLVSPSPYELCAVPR", "test": "Inhibition of CYP2D6", "format": "ADME"}, "[1]": {"test": "Clearance in rat", "format": "ADME, organism-based", "conditions": "in vivo; call rule not given here"}, "[2]": {"test": "Half life in rat", "format": "ADME, organism-based", "conditions": "in vivo"}, "Rattus norvegicus [3]": {"test_system": "Rattus norvegicus", "test": "Inhibition of DPP-4 in Sprague-Dawley rat plasma at 1 mg/kg, po administered as single dose measured at 24 hrs post dose", "format": "functional", "procedure,_shortened": "(§1)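 SD rats received a single oral dose of 1, 3 or 10 mg/kg. Plasma was sampled from 30 min up to 24 h after dosing, and plasma DPP-4 activity was measured as percent inhibition.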"}, "Mus musculus [4]": {"test_system": "Mus musculus", "test": "Antidiabetic activity in po dosed C57BL/6J mouse assessed as reduction in glucose AUC administered 30 mins before glucose challenge measured up to 120 mins by oral glucose tolerance test", "format": "functional, organism-based", "procedure,_shortened": "(§2)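 Oral dosing in C57BL/6J mice at 0.1, 0.3 or 1.0 mg/kg in 0.5% methylcellulose vehicle, followed by a 2 g/kg glucose challenge 30 min post-dose. […] Percent inhibition was calculated from AUC normalized to non-glucose controls. Means ± SEM.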"}, "[5]": {"target": "Voltage-gated inwardly rectifying potassium channel KCNH2 (Homo sapiens, UniProt Q12809)", "sequence (Q12809 whole entry)": "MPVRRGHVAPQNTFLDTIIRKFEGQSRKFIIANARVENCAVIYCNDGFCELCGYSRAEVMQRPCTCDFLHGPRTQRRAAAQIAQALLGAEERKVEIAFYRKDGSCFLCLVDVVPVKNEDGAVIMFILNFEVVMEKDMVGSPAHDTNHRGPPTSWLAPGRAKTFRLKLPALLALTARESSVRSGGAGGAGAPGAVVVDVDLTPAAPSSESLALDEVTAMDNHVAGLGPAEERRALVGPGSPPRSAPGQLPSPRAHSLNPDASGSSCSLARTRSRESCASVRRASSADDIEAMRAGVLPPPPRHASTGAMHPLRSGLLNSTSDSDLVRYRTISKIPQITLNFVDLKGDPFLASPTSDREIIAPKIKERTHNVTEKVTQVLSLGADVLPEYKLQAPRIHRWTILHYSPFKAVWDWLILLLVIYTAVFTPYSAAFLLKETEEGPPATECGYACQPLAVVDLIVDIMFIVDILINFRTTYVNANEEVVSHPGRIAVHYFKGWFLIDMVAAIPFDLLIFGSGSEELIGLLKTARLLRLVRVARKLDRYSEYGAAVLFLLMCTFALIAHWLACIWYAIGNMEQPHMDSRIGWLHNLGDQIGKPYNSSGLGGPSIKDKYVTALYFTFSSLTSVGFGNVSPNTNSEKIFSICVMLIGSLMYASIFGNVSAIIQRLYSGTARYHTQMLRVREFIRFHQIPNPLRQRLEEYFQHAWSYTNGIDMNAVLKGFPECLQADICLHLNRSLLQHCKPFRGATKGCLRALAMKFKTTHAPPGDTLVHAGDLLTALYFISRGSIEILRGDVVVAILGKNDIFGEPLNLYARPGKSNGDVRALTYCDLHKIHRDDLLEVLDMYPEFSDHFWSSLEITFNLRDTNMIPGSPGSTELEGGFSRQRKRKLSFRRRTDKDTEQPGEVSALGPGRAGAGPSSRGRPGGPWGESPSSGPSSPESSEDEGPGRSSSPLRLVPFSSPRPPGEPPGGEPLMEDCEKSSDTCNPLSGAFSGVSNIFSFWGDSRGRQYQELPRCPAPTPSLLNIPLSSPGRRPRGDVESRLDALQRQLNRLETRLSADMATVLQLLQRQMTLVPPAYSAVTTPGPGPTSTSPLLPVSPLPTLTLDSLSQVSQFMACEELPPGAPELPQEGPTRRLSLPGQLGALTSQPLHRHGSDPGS", "test": "Inhibition of human ERG by patch clamp method"}, "Rattus norvegicus [6]": {"test_system": "Rattus norvegicus", "test": "Inhibition of DPP-4 in Sprague-Dawley rat plasma at 10 mg/kg, po administered as single dose measured at 24 hrs post dose", "format": "functional", "procedure,_shortened": "as §1"}, "[7]": {"test": "Half life in human liver microsomes", "format": "ADME, Microsome"}, "Mus musculus [8]": {"test_system": "Mus musculus", "test": "Antidiabetic activity in C57BL/6J mouse assessed as inhibition of blood glucose elevation at 1 mg/kg, po administered 30 mins before glucose challenge by oral glucose tolerance test", "format": "functional", "procedure,_shortened": "as §2"}, "Rattus norvegicus [9]": {"test_system": "Rattus norvegicus", "test": "Inhibition of DPP-4 in Sprague-Dawley rat plasma at 3 mg/kg, po administered as single dose measured at 24 hrs post dose", "format": "functional", "procedure,_shortened": "as §1"}, "[10]": {"test": "Oral bioavailability in rat", "format": "ADME, organism-based", "conditions": "in vivo"}, "[11]": {"test": "Volume of distribution at steady state in rat", "format": "ADME, organism-based", "conditions": "in vivo, read-out: Vdss"}, "Rattus norvegicus [12]": {"species": "Rattus norvegicus", "conditions": "Sprague-Dawley, Plasma, 1 mg/kg"}}, "data": [{"smiles": "COc1ccc(CN2CCN(C(=O)C[C@H](N)Cc3cc(F)c(F)cc3F)CC2=O)cc1", "values": [{"measurement": "IC50", "setting": "Cytochrome P450 3A4", "result": 1.07, "unit": "µM"}]}, {"smiles": "N[C@@H](CC(=O)N1CCNC(=O)[C@H]1CO)Cc1cc(F)c(F)cc1F", "values": [{"measurement": "inhibition (INH)", "setting": "Cytochrome P450 2C9", "result": "Not Active"}, {"measurement": "inhibition (INH)", "setting": "Cytochrome P450 3A4", "result": "Not Active"}, {"measurement": "inhibition (INH)", "setting": "Cytochrome P450 2C19", "result": "Not Active"}, {"measurement": "inhibition (INH)", "setting": "Cytochrome P450 1A2", "result": "Not Active"}, {"measurement": "inhibition (INH)", "setting": "Cytochrome P450 2D6", "result": "Not Active"}]}, {"smiles": "CC(C)(C)OC[C@@H]1C(=O)NCCN1C(=O)C[C@H](N)Cc1cc(F)c(F)cc1F", "note": "[EVOGLIPTIN]", "values": [{"measurement": "clearance", "setting": "[1]", "result": 60.5, "unit": "mL/min/kg"}, {"measurement": "half-life", "setting": "[2]", "result": 6.1, "unit": "h"}, {"measurement": "inhibition in vivo at 1 mg/kg", "setting": "Rattus norvegicus [3]", "result": 72.5, "unit": "%"}, {"measurement": "INH", "setting": "Cytochrome P450 2C9", "result": "> 50", "unit": "µM"}, {"measurement": "Activity", "setting": "Mus musculus [4]", "result": "Dose-dependent effect"}, {"measurement": "IC50", "setting": "[5]", "result": 79.6, "unit": "µM"}, {"measurement": "INH", "setting": "Cytochrome P450 3A4", "result": "> 50", "unit": "µM"}, {"measurement": "inhibition in vivo at 10 mg/kg", "setting": "Rattus norvegicus [6]", "result": 87.2, "unit": "%"}, {"measurement": "half-life", "setting": "[7]", "result": "> 1.5", "unit": "h"}, {"measurement": "inhibition in vivo at 1 mg/kg", "setting": "Mus musculus [8]", "result": 63, "unit": "%"}, {"measurement": "inhibition in vivo at 3 mg/kg", "setting": "Rattus norvegicus [9]", "result": 82.9, "unit": "%"}, {"measurement": "INH", "setting": "Cytochrome P450 2C19", "result": "> 50", "unit": "µM"}, {"measurement": "INH", "setting": "Cytochrome P450 1A2", "result": "> 50", "unit": "µM"}, {"measurement": "bioavailability", "setting": "[10]", "result": 74.8, "unit": "%"}, {"measurement": "Vd", "setting": "[11]", "result": 12, "unit": "L/kg"}, {"measurement": "INH", "setting": "Cytochrome P450 2D6", "result": "> 50", "unit": "µM"}, {"measurement": "inhibition", "setting": "Rattus norvegicus [12]", "result": "Dose-dependent effect"}]}]}
